Consider eight compounds from ChEMBL document CHEMBL1133014, “Design, synthesis, and SAR of novel carbapenem antibiotics with high stability to Xanthomonas maltophilia oxyiminocephalosporinase type II” (2000).

Common to all, as to assay type: functional
The subject of one assay is Escherichia coli. The assay can be described thus: In vitro antimicrobial activity against Escherichia coli ATCC 39188 was determined. The procedure, abridged: (§1)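 MIC by agar dilution: organisms applied onto antibiotic-containing agar plates with a Steers-type replicator. MIC taken as the lowest concentration preventing visible growth, averaged from duplicate determinations (± standard error).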

In a further assay the test system is Klebsiella pneumoniae. The assay can be described thus: In vitro antimicrobial activity against Klebsiella pneumoniae NCTC 418 was determined. The procedure, abridged:
as §1

Assay [1] concerns Pseudomonas aeruginosa. The assay can be described thus: In vitro antimicrobial activity against Pseudomonas aeruginosa 18S-H was determined. The procedure, abridged: as §1
The test system of assay [2] is Pseudomonas aeruginosa. The assay can be described thus: Minimum protective concentration against beta-lactamase of Pseudomonas aeruginosa 18S-H. Put shortly: (§2)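 Minimum protective concentration taken as the lowest β-lactam concentration protecting a chromogenic indicator from β-lactamase hydrolysis within 1.0 h under standard conditions. Hydrolysis was read as a distinct red color. Compound stability without enzyme was checked at 37 °C in phosphate buffer, pH 6.5.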

In assay [3] the test system is Pseudomonas aeruginosa. In words: In vitro antimicrobial activity against Pseudomonas aeruginosa 1101-75 was determined. Put shortly:
as §1

Assay [4] deals with Staphylococcus aureus. The assay can be described thus: In vitro antimicrobial activity against Staphylococcus aureus 95 (methicillin-resistant strain) was determined. Put shortly: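 Agar dilution MIC: organisms were deposited onto medicated agar plates with a Steers-type replicator. MIC was read as the lowest antibiotic concentration preventing visible growth. Values are averages of duplicate determinations with standard error.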

For assay [5], the system named is Staphylococcus aureus. The assay can be described thus: Minimum protective concentration against beta-lactamase of Staphylococcus aureus 95. The procedure, abridged:
as §2

Assay [6] concerns Staphylococcus aureus. In words: In vitro antimicrobial activity against Staphylococcus aureus FDA 209P was determined. The procedure, abridged:
as §1

Assay [7] in a line: In vitro antimicrobial activity against Xanthomonas maltophilia GN 12873 in combination (1:1 w/w) with imipenem. The conditions noted are these: Stenotrophomonas maltophilia. The procedure, abridged:
as §1

Assay [8] is described as follows: In vitro antimicrobial activity against Xanthomonas maltophilia GN 12873 was determined. As to conditions: Stenotrophomonas maltophilia. The procedure, abridged: as §1
For assay [9], the system named is Stenotrophomonas maltophilia. In words: Minimum protective concentration against beta-lactamase of Xanthomonas maltophilia GN 12873 (CXase-I). Put shortly:
as §2

Assay [10] concerns Stenotrophomonas maltophilia. In words: Minimum protective concentration against beta-lactamase of Xanthomonas maltophilia GN 12873 (CXase-II). Put shortly: as §2

Usually MIC stands for the lowest concentration found to suppress growth.

The structures appear in SMILES notation. ≈ marks a conversion by molar mass, not a printed value. A value given as a limit tells only on which side of the number the result lay.

Turning to `O=C(Cc1ccccc1)N[C@@H]1C(=O)N2C(C(=O)O)=CC[C@H]12` (racemic), the MIC was 0.98 µg/mL (≈ 3.42 µM) in the assay with Escherichia coli; 1.92 µg/mL (≈ 6.71 µM) in the assay with Klebsiella pneumoniae; 31.6 µg/mL (≈ 110 µM) against Pseudomonas aeruginosa [1]; 8.91 µg/mL (≈ 31.1 µM) in the assay on Pseudomonas aeruginosa [3]; 30.7 µg/mL (≈ 107 µM) against Staphylococcus aureus [4]; 0.12 µg/mL (≈ 0.419 µM) in the assay on Staphylococcus aureus [6]. The MIC was 2.15 µg/mL in assay [7] and 10.3 µg/mL (≈ 35.9 µM) in assay [8]. In addition, the MPC amounted to 4.21 µg/mL in the assay on Pseudomonas aeruginosa [2], 3.45 µg/mL with Staphylococcus aureus [5], 30 µg/mL in assay [9] and 33.6 µg/mL in assay [10].
On to `COC(=O)CC1=C(C(=O)O)N2C(=O)[C@@H](NC(=O)Cc3ccccc3)[C@H]2C1` (racemic), for which the MIC stood at 0.67 µg/mL (≈ 1.87 µM) with Escherichia coli; 0.77 µg/mL (≈ 2.15 µM) against Klebsiella pneumoniae; 21.3 µg/mL (≈ 59.4 µM) against Pseudomonas aeruginosa [1]; 1.8 µg/mL (≈ 5.02 µM) with Pseudomonas aeruginosa [3]; 18.5 µg/mL (≈ 51.7 µM) in the assay with Staphylococcus aureus [4]; 0.04 µg/mL (≈ 0.112 µM) against Staphylococcus aureus [6]. Besides, the MIC was 0.98 µg/mL in [7] and 5.97 µg/mL (≈ 16.7 µM) in [8]. Further, the MPC turned out to be 8.74 µg/mL in the assay on Pseudomonas aeruginosa [2], 6.87 µg/mL in the assay on Staphylococcus aureus [5], 30.4 µg/mL in [9] and 35 µg/mL in assay [10].
For the compound `O=C(Cc1ccccc1)N[C@@H]1C(=O)N2C(C(=O)O)=C(CCO)C[C@H]12` (racemic), the MIC in the assay on Escherichia coli was found to be 0.75 µg/mL (≈ 2.27 µM); against Klebsiella pneumoniae, 0.88 µg/mL (≈ 2.66 µM); with Pseudomonas aeruginosa [1] it was 22.6 µg/mL (≈ 68.5 µM); in the assay on Pseudomonas aeruginosa [3] it was 3.51 µg/mL (≈ 10.6 µM); in the assay with Staphylococcus aureus [4] it was 19.2 µg/mL (≈ 58.2 µM); with Staphylococcus aureus [6], 0.07 µg/mL (≈ 0.212 µM). Moreover, the MIC in assay [7] was 0.77 µg/mL; in [8] it was 6.73 µg/mL (≈ 20.4 µM). Besides, the MPC in the assay on Pseudomonas aeruginosa [2] came to 6.98 µg/mL; with Staphylococcus aureus [5], 7.18 µg/mL; in assay [9], 36.7 µg/mL; in assay [10], 42.1 µg/mL.
Consider `CC(=O)OCCC1=C(C(=O)O)N2C(=O)[C@@H](NC(=O)Cc3ccccc3)[C@H]2C1` (racemic), for which the MIC amounted to 0.69 µg/mL (≈ 1.85 µM) with Escherichia coli; 1.08 µg/mL (≈ 2.9 µM) against Klebsiella pneumoniae; 17.2 µg/mL (≈ 46.2 µM) against Pseudomonas aeruginosa [1]; 2.87 µg/mL (≈ 7.71 µM) against Pseudomonas aeruginosa [3]; 14.9 µg/mL (≈ 40.1 µM) in the assay on Staphylococcus aureus [4]; 0.05 µg/mL (≈ 0.134 µM) in the assay with Staphylococcus aureus [6]. Besides, the MIC in assay [7] was 0.39 µg/mL; in [8], 4.12 µg/mL (≈ 11.1 µM). The MPC in the assay on Pseudomonas aeruginosa [2] turned out to be 5.87 µg/mL; with Staphylococcus aureus [5], 6.12 µg/mL; in [9], 27.5 µg/mL; in assay [10], 47.8 µg/mL.
As to `O=C(Cc1ccccc1)N[C@@H]1C(=O)N2C(C(=O)O)=C(C(=O)O)C[C@H]12` (racemic), the MIC in the assay on Escherichia coli came to 0.48 µg/mL (≈ 1.45 µM); in the assay on Klebsiella pneumoniae, 0.56 µg/mL (≈ 1.7 µM); in the assay on Pseudomonas aeruginosa [1], 28.2 µg/mL (≈ 85.3 µM); with Pseudomonas aeruginosa [3], 5.63 µg/mL (≈ 17 µM); with Staphylococcus aureus [4], 13.9 µg/mL (≈ 42 µM); in the assay with Staphylococcus aureus [6], 0.03 µg/mL (≈ 0.0908 µM). The figures for the MIC in assay [7] and in [8] were 1.58 µg/mL and 9.61 µg/mL (≈ 29.1 µM), respectively. Moreover, the MPC in the assay with Pseudomonas aeruginosa [2] is 2.38 µg/mL; with Staphylococcus aureus [5], 2.2 µg/mL; in [9], 25.5 µg/mL; in assay [10], 29.4 µg/mL.
Consider `COC(=O)C1=C(C(=O)O)N2C(=O)[C@@H](NC(=O)Cc3ccccc3)[C@H]2C1` (racemic), for which the MIC in the assay with Escherichia coli stood at 0.2 µg/mL (≈ 0.581 µM); in the assay with Klebsiella pneumoniae, 0.15 µg/mL (≈ 0.436 µM); against Pseudomonas aeruginosa [1], 12.1 µg/mL (≈ 35.1 µM); in the assay on Pseudomonas aeruginosa [3] it was 0.89 µg/mL (≈ 2.58 µM); against Staphylococcus aureus [4], 8.3 µg/mL (≈ 24.1 µM); in the assay on Staphylococcus aureus [6], 0.01 µg/mL (≈ 0.029 µM). In addition, the values for the MIC in [7] and in assay [8] were 2.01 µg/mL and 12.1 µg/mL (≈ 35.2 µM), respectively. Besides, the MPC worked out at 1.02 µg/mL in the assay with Pseudomonas aeruginosa [2], 0.98 µg/mL with Staphylococcus aureus [5], 14.6 µg/mL in assay [9] and 16.7 µg/mL in [10].
For `C[C@@H](O)[C@H]1C(=O)N2C(C(=O)O)=C(SCCNC=N)C[C@H]12.O` [IMIPENEM], the MIC in the assay with Escherichia coli was determined as 0.35 µg/mL; against Klebsiella pneumoniae, 0.4 µg/mL; in the assay on Pseudomonas aeruginosa [1], 35.6 µg/mL; in the assay on Pseudomonas aeruginosa [3], 4.71 µg/mL; with Staphylococcus aureus [4] it was 15.7 µg/mL; against Staphylococcus aureus [6], 0.02 µg/mL. In [8], this compound had an MIC of more than 128 µg/mL. Besides, the MPC in the assay on Pseudomonas aeruginosa [2] turned out to be 35.61 µg/mL; in the assay on Staphylococcus aureus [5] it was 30.12 µg/mL; in assay [9], 46.8 µg/mL; in assay [10] it was 0.87 µg/mL.
With `CC1(C)S[C@@H]2[C@H](NC(=O)Cc3ccccc3)C(=O)N2[C@H]1C(=O)O` [PENICILLIN G], the MIC is 2.87 µg/mL (≈ 8.58 µM) in the assay with Escherichia coli; more than 128 µg/mL in the assay on Klebsiella pneumoniae; more than 128 µg/mL in the assay with Pseudomonas aeruginosa [1]; more than 128 µg/mL against Pseudomonas aeruginosa [3]; more than 128 µg/mL with Staphylococcus aureus [4]; 0.51 µg/mL (≈ 1.53 µM) with Staphylococcus aureus [6]. In assay [8], this compound had an MIC of more than 128 µg/mL. For the same compound, the MPC with Pseudomonas aeruginosa [2] worked out at 1.03 µg/mL; with Staphylococcus aureus [5], 1.85 µg/mL; in assay [9], 23.6 µg/mL; in assay [10], 28.8 µg/mL.
